Assay results from ChEMBL document CHEMBL1146009, “Synthesis and cytotoxic activity of polyamine analogues of camptothecin” (J Med Chem, 2006).

Experiments:
NCI-H460 = assay: Inhibition of human H460 cell growth; assay type: functional, cell-based
Outline: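 H460 cells grown in RPMI-1640 with 10% FCS, seeded in duplicate in log phase. Drug from DMSO stock added 24 h after seeding for 1 h exposure. Cells counted 72 h later by Coulter counter. IC50 is the concentration giving 50% growth decrease versus untreated control; mean ± SD of at least three experiments.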

[1] = molecular target: T1, DNA topoisomerase 1 (Homo sapiens) (UniProt P11387); assay: Activity against human Top1-mediated DNA cleavage after 10 mins; assay type: functional
T1 sequence (whole entry): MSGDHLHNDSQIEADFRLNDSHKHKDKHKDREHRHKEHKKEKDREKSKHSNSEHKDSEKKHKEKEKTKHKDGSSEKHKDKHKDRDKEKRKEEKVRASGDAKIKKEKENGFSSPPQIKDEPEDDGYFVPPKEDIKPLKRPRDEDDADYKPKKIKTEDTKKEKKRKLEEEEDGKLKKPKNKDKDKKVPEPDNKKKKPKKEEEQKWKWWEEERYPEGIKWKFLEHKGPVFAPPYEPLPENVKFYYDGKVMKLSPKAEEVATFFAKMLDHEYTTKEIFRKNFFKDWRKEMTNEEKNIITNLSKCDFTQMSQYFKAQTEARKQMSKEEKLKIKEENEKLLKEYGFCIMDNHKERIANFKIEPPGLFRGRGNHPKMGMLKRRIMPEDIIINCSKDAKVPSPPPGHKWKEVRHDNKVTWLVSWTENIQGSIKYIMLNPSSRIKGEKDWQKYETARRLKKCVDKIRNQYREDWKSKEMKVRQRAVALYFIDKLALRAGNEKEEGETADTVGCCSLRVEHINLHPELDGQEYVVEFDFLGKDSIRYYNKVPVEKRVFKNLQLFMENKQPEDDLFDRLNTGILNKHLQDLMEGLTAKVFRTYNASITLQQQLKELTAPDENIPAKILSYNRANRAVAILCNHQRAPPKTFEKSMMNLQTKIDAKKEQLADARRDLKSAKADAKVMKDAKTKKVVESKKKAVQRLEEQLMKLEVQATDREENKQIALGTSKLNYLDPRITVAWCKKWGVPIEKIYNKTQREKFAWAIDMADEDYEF
Outline: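 Purified full-length human recombinant top1 from GST-tagged yeast expression (640 ng per reaction), 3′-end-labelled 751-bp SV40 DNA fragment, pH 7.6 Tris buffer with 150 mM KCl, 5 mM MgCl2. 30 min at 37 °C, then 0.6 M NaCl added to reverse cleavage. Cleavage bands on denaturing gel quantified by phosphorimaging as cleaved/uncleaved radioactivity ratio, relative to 30 min level (100%).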

Mus musculus [2] = assay: Toxicity in nude athymic mouse at 4 mg/kg, iv; assay type: organism-based; parameters: dose 4 mg/kg, route intravenous; conditions: in vivo
Mus musculus [3] = assay: Toxicity in nude athymic mouse at 1 mg/kg, iv; assay type: organism-based; parameters: dose 1 mg/kg, route intravenous; conditions: in vivo
MKN-28 [4] = assay: Antitumor activity against human MKN28 cell line xenografted in nude athymic mouse at 2 mg/kg, po measured as body weight loss; assay type: functional
MKN-28 [5] = assay: Antitumor activity against human MKN28 cell line xenografted in nude athymic mouse at 1 mg/kg, po measured as body weight loss; assay type: functional
MKN-28 [6] = assay: Antitumor activity against human MKN28 cell line xenografted in nude athymic mouse at 4 mg/kg, po measured as body weight loss; assay type: functional
Mus musculus [7] = assay: Toxicity in nude athymic mouse at 4 mg/kg, po; assay type: organism-based; parameters: dose 4 mg/kg, route oral; conditions: in vivo
Mus musculus [8] = assay: Toxicity in nude athymic mouse at 1 mg/kg, po; assay type: organism-based; parameters: dose 1 mg/kg, route oral; conditions: in vivo
MKN-28 [9] = assay: Antitumor activity against human MKN28 cell line xenografted in nude athymic mouse at 1 mg/kg, po measured as tumor volume inhibition relative to control; assay type: functional
Outline: (§1)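 Tumour fragments implanted on both flanks of nude athymic mice at day 0. Dosing iv or po started when tumours were just palpable (day 3-4). Tumour volume inhibition (%) is treated over control, 20 days after last treatment.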

MKN-28 [10] = assay: Antitumor activity against human MKN28 cell line xenografted in nude athymic mouse at 4 mg/kg, po measured as log10 of cell kill to reach 1000 mm3 tumor volume; assay type: functional
MKN-28 [11] = assay: Antitumor activity against human MKN28 cell line xenografted in nude athymic mouse at 1 mg/kg, po measured as log10 of cell kill to reach 1000 mm3 tumor volume; assay type: functional
Mus musculus [12] = assay: Toxicity in nude athymic mouse at 2 mg/kg, po; assay type: organism-based; parameters: dose 2 mg/kg, route oral; conditions: in vivo
MKN-28 [13] = assay: Antitumor activity against human MKN28 cell line xenografted in nude athymic mouse at 2 mg/kg, po measured as log10 of cell kill to reach 1000 mm3 tumor volume; assay type: functional
MKN-28 [14] = assay: Antitumor activity against human MKN28 cell line xenografted in nude athymic mouse at 2 mg/kg, po measured as tumor volume inhibition relative to control; assay type: functional; outline: as §1
MKN-28 [15] = assay: Antitumor activity against human MKN28 cell line xenografted in nude athymic mouse at 4 mg/kg, po measured as tumor volume inhibition relative to control; assay type: functional; outline: as §1
Mus musculus [16] = assay: Toxicity in nude athymic mouse at 5 mg/kg, po; assay type: organism-based; parameters: dose 5 mg/kg, route oral; conditions: in vivo
Outline: (§2)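 Nude athymic mice bearing MKN-28 human gastric carcinoma xenografts, from tumor fragments inoculated on both flanks at day 0. Oral treatment started when tumors were just palpable (day 3-4). Body weight loss (%) and toxicity were recorded per dose group, with toxicity given as a count over 4 mice.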

MKN-28 [17] = assay: Antitumor activity against human MKN28 cell line xenografted in nude athymic mouse at 9 mg/kg, po measured as body weight loss; assay type: functional; outline: as §2
MKN-28 [18] = assay: Antitumor activity against human MKN28 cell line xenografted in nude athymic mouse at 5 mg/kg, po measured as tumor volume inhibition relative to control; assay type: functional
Outline: (§3)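 MKN-28 human gastric carcinoma tumor fragments inoculated on both flanks of nude athymic mice at day 0. Oral dosing began when tumors were just palpable (day 3-4). Read-out was tumor volume inhibition (%) of treated over control animals, 20 days after the last treatment. Groups of 4 mice.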

MKN-28 [19] = assay: Antitumor activity against human MKN28 cell line xenografted in nude athymic mouse at 15 mg/kg, po measured as log10 of cell kill to reach 1000 mm3 tumor volume; assay type: functional
MKN-28 [20] = assay: Antitumor activity against human MKN28 cell line xenografted in nude athymic mouse at 5 mg/kg, po measured as log10 of cell kill to reach 1000 mm3 tumor volume; assay type: functional
MKN-28 [21] = assay: Antitumor activity against human MKN28 cell line xenografted in nude athymic mouse at 15 mg/kg, po measured as tumor volume inhibition relative to control; assay type: functional; outline: as §3
MKN-28 [22] = assay: Antitumor activity against human MKN28 cell line xenografted in nude athymic mouse at 5 mg/kg, po measured as body weight loss; assay type: functional; outline: as §2
Mus musculus [23] = assay: Toxicity in nude athymic mouse at 15 mg/kg, po; assay type: organism-based; parameters: dose 15 mg/kg, route oral; conditions: in vivo; outline: as §2
MKN-28 [24] = assay: Antitumor activity against human MKN28 cell line xenografted in nude athymic mouse at 15 mg/kg, po measured as body weight loss; assay type: functional; outline: as §2
MKN-28 [25] = assay: Antitumor activity against human MKN28 cell line xenografted in nude athymic mouse at 9 mg/kg, po measured as tumor volume inhibition relative to control; assay type: functional; outline: as §3
MKN-28 [26] = assay: Antitumor activity against human MKN28 cell line xenografted in nude athymic mouse at 9 mg/kg, po measured as log10 of cell kill to reach 1000 mm3 tumor volume; assay type: functional
Mus musculus [27] = assay: Toxicity in nude athymic mouse at 9 mg/kg, po; assay type: organism-based; parameters: dose 9 mg/kg, route oral; conditions: in vivo; outline: as §2

## CC[C@@]1(O)C(=O)OCc2c1cc1n(c2=O)Cc2c-1nc1ccccc1c2CNCCCNCCCCNCCCN
NCI-H460
  IC50: 1430 nM
[1]
  Activity: 60%

## CC[C@@]1(O)C(=O)OCc2c1cc1n(c2=O)Cc2c-1nc1ccccc1c2/C=N\OCCCN
NCI-H460
  IC50: 1770 nM

## CC[C@@]1(O)C(=O)OCc2c1cc1n(c2=O)Cc2c-1nc1ccccc1c2/C=N/CCCN(CCCCNC(=O)OC(C)(C)C)C(=O)OC(C)(C)C
NCI-H460
  IC50: 15 nM
Mus musculus [2]
  Activity: Non-toxic
Mus musculus [3]
  Activity: Non-toxic

## CC[C@@]1(O)C(=O)OCc2c1cc1n(c2=O)Cc2c-1nc1ccccc1c2CNCCCN(CCCCN(CCCNC(=O)OC(C)(C)C)C(=O)OC(C)(C)C)C(=O)OC(C)(C)C
NCI-H460
  IC50: 1400 nM

## CC[C@@]1(O)C(=O)OCc2c1cc1n(c2=O)Cc2c-1nc1ccccc1c2CN(CCCN(CCCCN(CCCNC(=O)OC(C)(C)C)C(=O)OC(C)(C)C)C(=O)OC(C)(C)C)C(=O)OC(C)(C)C
NCI-H460
  IC50: 3270 nM

## CC[C@@]1(O)C(=O)OCc2c1cc1n(c2=O)Cc2c-1nc1ccccc1c2/C=N\OCCN(CCCCNC(=O)OC(C)(C)C)C(=O)OC(C)(C)C
NCI-H460
  IC50: 1150 nM

## CC[C@@]1(O)C(=O)OCc2c1cc1n(c2=O)Cc2c-1nc1ccccc1c2/C=N\OCCNC(=O)OC(C)(C)C
NCI-H460
  IC50: 84 nM

## CC[C@@]1(O)C(=O)OCc2c1cc1n(c2=O)Cc2c-1nc1ccccc1c2/C=N\OCCCNC(=O)OC(C)(C)C
NCI-H460
  IC50: 300 nM

## CCc1c2c(nc3ccc(O)cc13)-c1cc3c(c(=O)n1C2)COC(=O)[C@]3(O)CC [7-ETHYL-10-HYDROXYCAMPTOTHECIN]
NCI-H460
  IC50: 80 nM

## CC[C@@]1(O)C(=O)OCc2c1cc1n(c2=O)Cc2c-1nc1ccccc1c2/C=N\OCCNCCCCN
NCI-H460
  IC50: 1160 nM
[1]
  Activity: 60%

## CC[C@@]1(O)C(=O)OCc2c1cc1n(c2=O)Cc2c-1nc1ccccc1c2/C=N\OCCN(CCCCN(CCCNC(=O)OC(C)(C)C)C(=O)OC(C)(C)C)C(=O)OC(C)(C)C
NCI-H460
  IC50: 1060 nM

## CC[C@@]1(O)C(=O)OCc2c1cc1n(c2=O)Cc2c-1nc1ccccc1c2/C=N/CCCN(CCCCN(CCCNC(=O)OC(C)(C)C)C(=O)OC(C)(C)C)C(=O)OC(C)(C)C
MKN-28 [4]
  Activity: 1%
NCI-H460
  IC50: 29 nM
MKN-28 [5]
  Activity: 5%
MKN-28 [6]
  Activity: 7%
Mus musculus [7]
  Activity: Non-toxic
Mus musculus [8]
  Activity: Non-toxic
MKN-28 [9]
  inhibition in vivo at 1 mg/kg: 28%
MKN-28 [10]
  Activity: 1
MKN-28 [11]
  Activity: 0.1
Mus musculus [12]
  Activity: Non-toxic
MKN-28 [13]
  Activity: 0.5
MKN-28 [14]
  inhibition in vivo at 2 mg/kg: 62%
MKN-28 [15]
  inhibition in vivo at 4 mg/kg: 72%

## CC[C@@]1(O)C(=O)OCc2c1cc1n(c2=O)Cc2cc3c(CN(C)C)c(O)ccc3nc2-1 [TOPOTECAN]
Mus musculus [16]
  Activity: Non-toxic
MKN-28 [17]
  Activity: 0%
MKN-28 [18]
  inhibition in vivo at 5 mg/kg: 80%
MKN-28 [19]
  Activity: 2.1
MKN-28 [20]
  Activity: 1.3
MKN-28 [21]
  inhibition in vivo at 15 mg/kg: 98%
MKN-28 [22]
  Activity: 0%
Mus musculus [23]
  Activity: Non-toxic
MKN-28 [24]
  Activity: 8%
MKN-28 [25]
  inhibition in vivo at 9 mg/kg: 91%
MKN-28 [26]
  Activity: 1.7
Mus musculus [27]
  Activity: Non-toxic

## CC[C@@]1(O)C(=O)OCc2c1cc1n(c2=O)Cc2c-1nc1ccccc1c2/C=N\OCCNCCCCNCCCN
NCI-H460
  IC50: 1070 nM
[1]
  Activity: 60%
